Assays:
[1] = Inhibition of bacterial Metallo-beta-lactamase VIM-1 (unknown origin) assessed as substrate hydrolysis using meropenem as substrate by UV-visible spectrometry analysis; set-up: species or system Bacteria
In short: (§1)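 Purified MBL enzyme at 1–70 nM final, in 50 mM HEPES pH 7.5 at 30 °C with 0.5% DMSO. Reporter substrate 150 µM imipenem or meropenem; hydrolysis read at 300 nm. […] Ki measured when inhibition exceeded 75%, by competitive-model v0/vi vs [I] slope or Dixon plot. Some runs used 10 min enzyme–inhibitor preincubation. Triplicate.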

[2] = Inhibition of bacterial Metallo-beta-lactamase VIM-2 (unknown origin) assessed as substrate hydrolysis using meropenem as substrate by UV-visible spectrometry analysis; set-up: species or system Bacteria; in short: as §1
[3] = Inhibition of bacterial Metallo-beta-lactamase VIM-4 (unknown origin) assessed as substrate hydrolysis using meropenem as substrate by UV-visible spectrometry analysis; set-up: species or system Bacteria; in short: as §1
[4] = test system: Bacteria; assay: Inhibition of bacterial New Delhi metallo-beta-lactamase 1 (unknown origin) assessed as substrate hydrolysis at 100 uM using meropenem as substrate by UV-visible spectrometry analysis; in short: as §1
[5] = test system: Bacteria; assay: Inhibition of bacterial Metallo-beta-lactamase IMP-1 (unknown origin) assessed as substrate hydrolysis at 100 uM using meropenem as substrate by UV-visible spectrometry analysis; in short: as §1
[6] = test system: Klebsiella pneumoniae; assay: Synergistic antibacterial activity against Klebsiella pneumonia 7023 clinical isolate strain producing Metallo-beta-lactamase VIM-1 assessed as meropenem MIC in presence of meropenem incubated for 24 hrs by broth microdilution method; assay type: functional
In short: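 CLSI broth microdilution in Mueller-Hinton broth with 5 × 10^4 CFU/well. Meropenem two-fold serial dilutions tested with and without inhibitor fixed at 32 µg/mL, inhibitor added before antibiotic. DMSO ≤1%. […] Growth controls included. Triplicate.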

[7] = test system: Klebsiella pneumoniae; assay: Synergistic antibacterial activity against Klebsiella pneumonia VA 416/02 clinical isolate strain producing Metallo-beta-lactamase VIM-4 assessed as meropenem MIC in presence of meropenem incubated for 24 hrs by broth microdilution method; conditions: VA 416/02, 24 h
[8] = test system: Bacteria; assay: Inhibition of bacterial Metallo-beta-lactamase VIM-1 (unknown origin) assessed as substrate hydrolysis at 100 uM using meropenem as substrate by UV-visible spectrometry analysis; in short: as §1
[9] = test system: Bacteria; assay: Inhibition of bacterial Metallo-beta-lactamase VIM-2 (unknown origin) assessed as substrate hydrolysis at 100 uM using meropenem as substrate by UV-visible spectrometry analysis; in short: as §1
[10] = test system: Bacteria; assay: Inhibition of bacterial Metallo-beta-lactamase VIM-4 (unknown origin) assessed as substrate hydrolysis at 100 uM using meropenem as substrate by UV-visible spectrometry analysis; in short: as §1
[11] = Inhibition of bacterial New Delhi metallo-beta-lactamase 1 (unknown origin) assessed as substrate hydrolysis using meropenem as substrate by UV-visible spectrometry analysis; set-up: species or system Bacteria; in short: as §1
[12] = Inhibition of bacterial Metallo-beta-lactamase IMP-1 (unknown origin) assessed as substrate hydrolysis using meropenem as substrate by UV-visible spectrometry analysis; set-up: species or system Bacteria; in short: as §1
[13] = test system: HeLa; assay: Cytotoxicity against human HeLa cells assessed as LDH release measured after 24 hrs by CytoTox96 nonradioactive assay; assay type: functional, cell-based
In short: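 HeLa cells (20,000/well) incubated 24 h at 37 °C, 5% CO2 in DMEM with 10% FBS, 4.5 mg/mL glucose and 2 mM L-glutamine, with compound up to 250 µM. LDH release measured. Medium-only control and Triton X-100 maximum-release control included. % cytotoxicity = 100 × sample/maximum release. IC50 taken as 50% cytotoxicity.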

[14] = test system: Bacteria; assay: Inhibition of bacterial Metallo-beta-lactamase IMP-1 (unknown origin) assessed as substrate hydrolysis at 25 uM using meropenem as substrate by UV-visible spectrometry analysis; in short: as §1
[15] = test system: Bacteria; assay: Inhibition of bacterial Metallo-beta-lactamase VIM-2 (unknown origin) assessed as substrate hydrolysis at 25 uM using meropenem as substrate by UV-visible spectrometry analysis; in short: as §1
[16] = test system: A549; assay: Cytotoxicity against human A549 cells assessed as cell viability measured after 48 hrs by RealTime-glo MT assay; assay type: functional, cell-based; conditions: A549, 48 h
In short: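 A549 cells incubated up to 48 h in DMEM with varying compound concentrations. Viable cell number read by bioluminescent real-time viability assay (NanoLuc luciferase with cell-permeant prosubstrate). Viability expressed relative to DMSO-only control culture, and IC50 derived.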

[17] = Cytotoxicity against human PBMC cells assessed as cell viability measured after 24 hrs by flowcytometry method; assay type: toxicity, cell-based; conditions: for IC50 at 24 h: human, PBMC cells
In short: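 PBMC from four individual donors were isolated by density centrifugation, frozen, thawed and resuspended at 1.10e6/mL in RPMI with 10% FBS. Compound added from 20 mM DMSO stock by serial dilution in RPMI; final concentrations 500–7.8 µM, in duplicate. After 24 h, live cells counted by flow cytometry using FSC/SSC gating. IC50 calculated for each donor.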

[18] = test system: Bacteria; assay: Inhibition of bacterial Metallo-beta-lactamase VIM-4 (unknown origin) assessed as substrate hydrolysis at 25 uM using meropenem as substrate by UV-visible spectrometry analysis; in short: as §1
[19] = test system: Bacteria; assay: Inhibition of bacterial Metallo-beta-lactamase VIM-1 (unknown origin) assessed as substrate hydrolysis at 25 uM using meropenem as substrate by UV-visible spectrometry analysis; in short: as §1

| SMILES | Ki [1] | Ki [2] | Ki [3] | inhibition [4] | inhibition [5] | MIC [6] | MIC [7] | Ki [11] | Ki [12] | further results |
| --- | --- | --- | --- | --- | --- | --- | --- | --- | --- | --- |
| S=c1[nH]nc(-c2ccccc2)n1CCSc1cccc2ccccc12 | 480 nM | 1000 nM | 250 nM | < 30% | < 30% | 8 µg/mL | 16 µg/mL |  |  |  |
| S=c1[nH]nc(-c2ccccc2)n1CCSc1nc2ccccc2s1 |  |  |  | < 30% | 47% |  |  |  |  | inhibition [8]: < 30%; inhibition [9]: 30%; inhibition [10]: 44% |
| COc1ccc(O)c(-c2n[nH]c(=S)n2CCSCc2ccccc2)c1 | 180 nM | 1650 nM | 600 nM | 46% | 63% | 2 µg/mL | 2 µg/mL |  |  |  |
| O=C(O)C(CSCCn1c(-c2ccccc2)n[nH]c1=S)c1ccccc1 (stereo not drawn) | 480 nM | 600 nM | 220 nM |  |  | 2 µg/mL | 4 µg/mL | 6 µM | 35 µM | IC50 [13]: > 250 µM |
| O=C(O)C(CSCCn1c(-c2cccc(-c3ccccc3)c2)n[nH]c1=S)c1ccccc1 (stereo not drawn) | 1390 nM | 370 nM | 210 nM |  | 56% | 4 µg/mL | 2 µg/mL | 20.3 µM |  |  |
| S=c1[nH]nc(-c2cccc(-c3ccccc3)c2)n1CCSCc1ccccc1 |  |  | 890 nM | < 30% |  | 16 µg/mL | 16 µg/mL |  |  | inhibition [14]: 21%; inhibition [15]: < 15% |
| O=[N+]([O-])c1ccc(O)c(CSCCn2c(-c3ccccc3)n[nH]c2=S)c1 | 580 nM | 210 nM | 250 nM |  | 62% | 1 µg/mL | 4 µg/mL | 11.9 µM |  | IC50 [13]: > 250 µM; IC50 [16]: 125 µM; IC50 at 24 h [17]: > 500 µM |
| S=c1[nH]nc(-c2ccccc2)n1CCSc1ccccc1 | 1260 nM | 1570 nM | 540 nM |  |  | 1 µg/mL | 1 µg/mL | 11 µM | 3.35 µM |  |
| S=c1[nH]nc(-c2ccccc2)n1CCCSc1ccccc1 | 2980 nM | 1350 nM | 4850 nM | 42% | 46% | 2 µg/mL | 1 µg/mL |  |  |  |
| O=C(O)C(SCCn1c(-c2ccccc2)n[nH]c1=S)c1ccccc1 (stereo not drawn) | 1650 nM | 190 nM | 210 nM | 40% | 30% | 4 µg/mL | 2 µg/mL |  |  |  |
| Cn1cccc1-c1n[nH]c(=S)n1CCSCc1ccccc1 | 230 nM | 340 nM | 250 nM | 75% |  | 2 µg/mL | 1 µg/mL | 28 µM | 9.04 µM | IC50 [13]: > 250 µM; IC50 [16]: > 250 µM; IC50 ([17]; pbmc): Non-Toxic |
| FC(F)(F)c1cc(SCCn2c(-c3ccccc3)n[nH]c2=S)c2ccccc2n1 |  |  |  |  | < 30% |  |  | 12.9 µM |  | inhibition [8]: 37%; inhibition [9]: < 30%; inhibition [10]: < 30% |
| S=c1[nH]nc(-c2ccc(OCc3ccccc3)cc2)n1CCSCc1ccccc1 | 2240 nM |  | 1040 nM | < 30% | 60% |  |  |  |  | inhibition [9]: < 30% |
| O=[N+]([O-])c1ccccc1CSCCn1c(-c2ccccc2)n[nH]c1=S | 480 nM | 570 nM | 560 nM |  | 72% | 2 µg/mL | 1 µg/mL | 13.2 µM | 19 µM |  |
| O=[N+]([O-])c1ccc(CSCCn2c(-c3ccccc3)n[nH]c2=S)cc1 | 430 nM | 1290 nM | 880 nM |  |  | 2 µg/mL | 1 µg/mL | 11.1 µM | 3.63 µM |  |
| Fc1ccccc1CSCCn1c(-c2ccccc2)n[nH]c1=S | 590 nM | 280 nM | 320 nM |  |  | 1 µg/mL | 2 µg/mL | 11.9 µM | 12.1 µM | IC50 [13]: 165 µM; IC50 at 24 h [17]: 175 µM |
| O=C(O)CCSCCn1c(-c2ccccc2)n[nH]c1=S | 1990 nM | 1910 nM | 1980 nM | 59% | 67% | 2 µg/mL | 1 µg/mL |  |  |  |
| Fc1ccc(CSCCn2c(-c3ccccc3)n[nH]c2=S)cc1 | 2220 nM | 830 nM | 1110 nM |  |  | 8 µg/mL | 2 µg/mL | 15.1 µM | 9.66 µM |  |
| O=C(O)CSCCn1c(-c2ccccc2)n[nH]c1=S | 2360 nM | 810 nM | 710 nM | 40% | < 30% | 2 µg/mL | 4 µg/mL |  |  |  |
| S=c1[nH]nc(Cc2ccc3ccccc3c2)n1CCSCc1ccccc1 |  |  |  | < 30% | 70% |  |  |  |  | inhibition [9]: < 30%; inhibition [18]: 23%; inhibition [19]: < 15% |
| S=c1[nH]nc(-c2ccccc2-c2ccccc2)n1CCSCc1ccccc1 |  |  |  | < 30% | 35% |  |  |  |  | inhibition [9]: < 30% |
| S=c1[nH]nc(-c2ccccc2)n1CCSCCc1ccccc1 | 460 nM | 1760 nM | 430 nM |  |  | 2 µg/mL | 1 µg/mL | 21.1 µM | 17.7 µM |  |
| S=c1[nH]nc(-c2ccc(-c3ccccc3)cc2)n1CCSCc1ccccc1 |  |  |  | < 30% | 60% |  |  |  |  | inhibition [9]: < 30%; inhibition [18]: < 15%; inhibition [19]: < 15% |
| S=c1[nH]nc(-c2ccccc2)n1CCSc1nc(-c2ccccc2)n[nH]1 |  |  |  | < 30% | 32% |  |  |  |  | inhibition [8]: < 30%; inhibition [9]: 44%; inhibition [10]: 52% |
| Cc1ccccc1-c1n[nH]c(=S)n1CCSCc1ccccc1 | 400 nM | 800 nM | 500 nM |  |  | 4 µg/mL | 2 µg/mL | 13 µM | 44 µM | IC50 [13]: 121 µM |
| Cc1nnc(SCCn2c(-c3ccccc3)n[nH]c2=S)s1 | 2170 nM |  | 2950 nM | < 30% | < 30% | 2 µg/mL | 2 µg/mL |  |  | inhibition [9]: 56% |
| Nc1ccccc1SCCn1c(-c2ccccc2)n[nH]c1=S | 470 nM | 1150 nM | 410 nM |  |  | 4 µg/mL | 2 µg/mL | 16.3 µM | 22.2 µM |  |
| Fc1ccc(CSCCn2c(-c3ccccc3)n[nH]c2=S)c(F)c1 | 1330 nM | 940 nM | 1180 nM |  |  | 2 µg/mL | 1 µg/mL | 12 µM | 8.67 µM |  |
| S=c1[nH]nc(-c2ccccc2)n1CCOCc1ccccc1 | 1020 nM | 3160 nM | 2060 nM | 33% | 42% | 4 µg/mL | 2 µg/mL |  |  |  |

Source: ChEMBL document CHEMBL5038617, “1,2,4-Triazole-3-thione compounds with a 4-ethyl alkyl/aryl sulfide substituent are broad-spectrum metallo-β-lactamase inhibitors with re-sensitization activity” (Eur J Med Chem, 2021)
